Measurements taken from PMC3475454 (Bioscience Reports, 2012).
Each block holds one compound with its values, some of them ahead of it.

Columns and labels:
firefly luciferase [1] = biological target: T1, firefly luciferase (Photinus pyralis, UniProt P08659); assay: Inhibition of pure commercially available firefly luciferase; format: biochemical; details: 10 μM, different enzyme concentrations
Procedure, shortened: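 Purified commercial firefly luciferase was prepared as a stock of 1 mg/ml in luciferase assay buffer lacking ATP and D-luciferin, supplemented with 0.1% BSA. Several enzyme concentrations were assayed with 10 μM test compound. Values are means of two experiments.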

Gaussia luciferase = Gaussia luciferase activity assay in cell culture supernatant; format: biochemical; details: 20 μM, Hepa1c1c7, 70.4 and 55.1c cells
Procedure, shortened: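 Hepa1c1c7, 70.4 and 55.1c cells were transfected by Lipofectamine 2000 with an AP-1-responsive Gaussia luciferase vector. After 24 h, culture supernatant was taken. 20 μM test compound (1% v/v of 2 mM DMSO solution) was added 5 min before reading. Luminescence was read for 10 s; n=3 and 4.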

firefly luciferase [2] = biological target: T1, firefly luciferase; assay: Firefly luciferase activity assay in cell lysates, compound added to lysate; format: biochemical; details: for IC50: IC50 for firefly luciferase inhibition
Renilla luciferase = Renilla luciferase (Renilla reniformis, UniProt P27652); assay: Renilla luciferase activity assay in cell lysates; format: biochemical; details: 20 μM added to lysates of Hepa1c1c7, 70.4 and 55.1c cells
Procedure, shortened: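 Hepa1c1c7, 70.4 and 55.1c cells were transfected with CMV-driven Renilla luciferase plasmid. After 24 h, cells were lysed in passive lysis buffer. 20 μM test compound (1% v/v of 2 mM DMSO stock) was added to the lysate 5 min before reading. Luminescence was read for 10 s; n=3 and 4.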

firefly luciferase [3] = biological target: T1, firefly luciferase; assay: Monitoring of firefly luciferase in living cells with D-luciferin-ethylester; format: cell-based; details: 20 μM, 30 min pre-incubation, 70.4 K15 and 55.1c K65 cells
Procedure, shortened: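 Living 70.4 K15 and 55.1c K65 cells stably expressing firefly luciferase were pre-incubated for 30 min in medium with 20 μM test compound (37°C, 5% CO2) and then washed with PBS. After 5 min, signal was read on a plate reader over 4 min or on a CCD camera over 8 min; n=4.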

[4] = system: β-catenin target genes Axin2 and Gpr49; assay: Real-time RT-PCR of β-catenin target genes; format: cell-based, mouse; details: 20 μM, 24 h
firefly luciferase [5] = biological target: T1, firefly luciferase; assay: Firefly luciferase reporter; format: cell-based; details: 20 μM; for Firefly luciferase inhibition in cells: stably transfected cell lines
Procedure, shortened: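 Stably STF-transfected 70.4- and 55.1c-derived mouse hepatoma clones, with G418 removed at plating, were exposed in culture to 20 μM test compound (0.1% DMSO) for 1 h or 24 h. Cells were lysed in passive lysis buffer. Signal was normalised to Alamar Blue vitality and expressed as % untreated; n=3 and 4.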

firefly luciferase [6] = details: cited from earlier work
Ultra-Glo luciferase = biological target: T2, Ultra-Glo luciferase (Photuris pensylvanica, UniProt Q27757); details: ref Promega Corporation web page; cited from earlier work
T2 sequence (Q27757 1-545): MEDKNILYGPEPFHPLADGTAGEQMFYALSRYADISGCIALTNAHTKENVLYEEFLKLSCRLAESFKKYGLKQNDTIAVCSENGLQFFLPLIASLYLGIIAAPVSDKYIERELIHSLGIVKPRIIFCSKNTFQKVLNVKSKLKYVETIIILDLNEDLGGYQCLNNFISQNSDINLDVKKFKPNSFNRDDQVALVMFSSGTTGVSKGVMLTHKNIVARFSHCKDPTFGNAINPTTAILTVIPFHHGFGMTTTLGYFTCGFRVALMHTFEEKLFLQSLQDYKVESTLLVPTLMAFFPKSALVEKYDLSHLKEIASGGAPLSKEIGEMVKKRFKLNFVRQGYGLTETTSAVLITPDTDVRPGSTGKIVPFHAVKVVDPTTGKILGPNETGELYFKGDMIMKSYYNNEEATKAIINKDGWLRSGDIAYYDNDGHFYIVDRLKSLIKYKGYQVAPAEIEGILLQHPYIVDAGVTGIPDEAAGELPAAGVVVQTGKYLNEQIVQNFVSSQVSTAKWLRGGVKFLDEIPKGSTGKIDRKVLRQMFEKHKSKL

T1 sequence (P08659 whole entry): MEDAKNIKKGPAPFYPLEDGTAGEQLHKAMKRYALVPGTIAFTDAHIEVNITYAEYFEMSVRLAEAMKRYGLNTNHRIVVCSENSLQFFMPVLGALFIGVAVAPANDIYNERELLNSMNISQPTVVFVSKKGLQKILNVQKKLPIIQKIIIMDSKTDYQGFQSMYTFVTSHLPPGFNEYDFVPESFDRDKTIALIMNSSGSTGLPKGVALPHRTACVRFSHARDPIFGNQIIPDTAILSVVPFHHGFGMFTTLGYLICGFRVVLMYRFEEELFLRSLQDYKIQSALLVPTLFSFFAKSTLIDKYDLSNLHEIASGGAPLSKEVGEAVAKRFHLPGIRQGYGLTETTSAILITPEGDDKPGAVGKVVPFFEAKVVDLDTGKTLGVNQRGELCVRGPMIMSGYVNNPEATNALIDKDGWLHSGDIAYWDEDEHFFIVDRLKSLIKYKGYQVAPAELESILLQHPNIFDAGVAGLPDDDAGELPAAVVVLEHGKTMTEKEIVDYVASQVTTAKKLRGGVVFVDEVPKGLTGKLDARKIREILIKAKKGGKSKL
Sequence of Renilla luciferase (P27652 whole entry): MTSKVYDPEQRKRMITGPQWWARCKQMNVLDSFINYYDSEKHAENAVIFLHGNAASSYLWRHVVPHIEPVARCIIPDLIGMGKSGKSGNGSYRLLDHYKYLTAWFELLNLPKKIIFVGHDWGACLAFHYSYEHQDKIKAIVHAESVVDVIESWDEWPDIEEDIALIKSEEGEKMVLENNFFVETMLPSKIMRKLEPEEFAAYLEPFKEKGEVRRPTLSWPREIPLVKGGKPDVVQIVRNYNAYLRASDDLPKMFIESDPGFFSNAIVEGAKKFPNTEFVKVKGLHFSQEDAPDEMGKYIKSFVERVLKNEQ

Inhibition of pure firefly luciferase (firefly luciferase [1]): also inhibited
Decay of the luminescence signal (firefly luciferase [2]; 1 μM, coenzyme A-free buffer, 9 min, compared with untreated lysate): somewhat less pronounced
Quenching of remnant firefly signal by Renilla buffer (firefly luciferase [2]; 20 μM added to Renilla buffer): further improved
Inhibition of firefly luciferase signals (firefly luciferase [2]; 20 μM added to lysates of untreated transiently transfected Hepa1c1c7, 70.4 and 55.1c cells): strongly inhibited
IC50 (firefly luciferase [2]; lysate of 55.1cSTF K53 cells): 0.95 µM
IC50 (firefly luciferase [2]; lysate of 55.1cSTF K65 cells): 1.42 µM
IC50 (firefly luciferase [2]; lysate of 70.4STF K15 cells): 0.85 µM
IC50 (firefly luciferase [2]; lysate of 70.4STF K31 cells): 0.88 µM
IC50 (firefly luciferase [2]; reaction buffer without coenzyme A, results not shown): ~1 µM
Mechanism of inhibition with respect to ATP and D-luciferin (firefly luciferase [2]; varied ATP and D-luciferin, mixed hyperbolic fit): non-competitive
Effect on Renilla luciferase (Renilla luciferase): not affected
Firefly luciferase activity in living cells (firefly luciferase [3]): effectively inhibits
Duration of firefly luciferase inhibition in living cells (firefly luciferase [5]): > 24 h
Firefly luciferase inhibition in cells (firefly luciferase [5]; 1 h incubation): strongly inhibited
Luminescence of STF firefly luciferase reporter (firefly luciferase [5]; 24 h, transiently transfected Hepa1c1c7, 70.4 and 55.1c cells): strong decrease of luminescence
Firefly luciferase inhibition in cells (firefly luciferase [5]; 24 h incubation): still pronounced
SMILES: COc1ccc(/C=C/c2ccccc2F)cc1 [NFκBAI4, (E)-2-fluoro-4′-methoxystilbene]
Effect on Gaussia luciferase (Gaussia luciferase): not affected
mRNA levels of Axin2 and Gpr49 [4]: not accompanied by a decrease in mRNA levels
Firefly luciferase inhibition in cells (firefly luciferase [5]; 48 h incubation): still visible in 70.4-derived, but not in 55.1c-derived, cell lines

Firefly luciferase inhibition in cells (firefly luciferase [5]; 1 h incubation): weaker
Firefly luciferase inhibition in cells (firefly luciferase [5]; 24 h incubation): disappeared in all cell lines
SMILES: Oc1ccc(/C=C/c2cc(O)cc(O)c2)cc1 [Resveratrol, 3,5,4′-trihydroxy-trans-stilbene]
Mechanism of inhibition with respect to ATP and D-luciferin (firefly luciferase [6]): non-competitive
Resistance of Ultra-Glo luciferase against inhibition (Ultra-Glo luciferase): more resistant

SMILES: Cc1cccc(/C=C/c2ccccc2)n1 [SIB-1893]
Efficacy of firefly luciferase inhibition (firefly luciferase [6]; compared with NFκBAI4): somewhat lower efficacy
